# Test results reported in PubChem BioAssay.
# Active and inactive are the calls of the source.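 Rule for the calls, unless noted: active = viability loss from added drug above about 55%, and viability with drug at most 40%, in both replicates (limit read from the data, passing the limit was not always enough); inconclusive = both conditions met in only one replicate; inactive = neither replicate meets both conditions.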
# What was measured:
# [1] = Her2 expression decrease, cell viability multiplex – SKBR3 breast tumor cells, AlphaScreen, ATP viability, primary screen (AID 461;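 active = Her2 level under about 52% in both replicate screens, with viability over 70% of control, limit read from the data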;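 for Her2 level: lower value means less Her2 protein in the cells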;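 for viability: percent of carrier control wells set as 100% viability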); details: SKBR3 Her2 protein level, 18-24 h, measured here: SKBR3 viability, ATP luminescence, at 10 µM
# [2] = target: Receptor tyrosine-protein kinase erbB-2 (Homo sapiens) (UniProt P04626); assay: as above; details: 18-24 h, at 10 µM, stronger effect = lower value
# Receptor tyrosine-protein kinase erbB-2 (Homo sapiens), sequence (P04626 whole entry, looked up): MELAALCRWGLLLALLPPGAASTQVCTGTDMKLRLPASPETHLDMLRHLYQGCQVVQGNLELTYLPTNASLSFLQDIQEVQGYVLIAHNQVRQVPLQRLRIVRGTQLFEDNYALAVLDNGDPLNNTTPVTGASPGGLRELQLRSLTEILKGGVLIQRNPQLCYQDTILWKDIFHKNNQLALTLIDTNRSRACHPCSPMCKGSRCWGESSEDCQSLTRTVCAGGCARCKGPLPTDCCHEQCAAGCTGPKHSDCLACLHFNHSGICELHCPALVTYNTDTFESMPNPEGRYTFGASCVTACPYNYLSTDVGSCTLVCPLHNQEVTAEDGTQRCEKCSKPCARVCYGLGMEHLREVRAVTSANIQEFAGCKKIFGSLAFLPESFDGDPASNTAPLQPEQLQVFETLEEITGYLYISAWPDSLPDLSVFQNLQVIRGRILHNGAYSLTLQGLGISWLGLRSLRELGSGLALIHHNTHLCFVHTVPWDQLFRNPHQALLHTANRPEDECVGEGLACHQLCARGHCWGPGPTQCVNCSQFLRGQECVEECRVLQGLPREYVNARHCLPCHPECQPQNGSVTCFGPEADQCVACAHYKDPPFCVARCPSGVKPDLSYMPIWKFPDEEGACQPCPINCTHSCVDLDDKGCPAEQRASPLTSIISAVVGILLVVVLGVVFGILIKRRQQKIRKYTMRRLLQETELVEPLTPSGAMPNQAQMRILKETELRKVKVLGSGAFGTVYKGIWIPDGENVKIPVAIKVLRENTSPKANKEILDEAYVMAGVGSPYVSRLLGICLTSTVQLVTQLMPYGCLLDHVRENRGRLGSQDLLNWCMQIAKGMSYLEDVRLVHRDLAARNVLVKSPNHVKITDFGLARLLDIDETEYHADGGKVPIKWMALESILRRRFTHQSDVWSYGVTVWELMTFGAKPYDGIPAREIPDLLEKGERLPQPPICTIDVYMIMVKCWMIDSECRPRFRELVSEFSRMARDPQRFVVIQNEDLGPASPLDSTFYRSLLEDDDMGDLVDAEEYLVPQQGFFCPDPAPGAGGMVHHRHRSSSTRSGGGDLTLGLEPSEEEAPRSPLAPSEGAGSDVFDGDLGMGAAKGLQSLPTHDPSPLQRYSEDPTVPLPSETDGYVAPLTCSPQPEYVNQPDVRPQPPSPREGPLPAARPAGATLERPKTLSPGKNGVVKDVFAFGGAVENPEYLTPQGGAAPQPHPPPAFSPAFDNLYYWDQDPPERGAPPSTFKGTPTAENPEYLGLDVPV
# [3] = reduced viability of SK-BR-3 breast cancer cells – cell-based, 24 h, human, pilot screen (AID 572;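 active = viability at or below 10% of carrier control in both of two separate runs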;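 note: compound exposure lasted between 18 and 24 h rather than exactly 24 h; 100% = carrier-treated control wells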); details: SK-BR-3 viability, CellTiter-Glo luminescence, at 10 µM, stronger effect = lower value
# [4] = HUVEC growth inhibition – cell-based, human, primary screen (AID 575;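 active = viability at or below 30% in both replicate assays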;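 note: 100% = median of untreated cell wells with 0.1% DMSO on each plate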); details: HUVEC proliferation, CellTiter-Glo luminescence, 72 h; at 10 µM; stronger effect = lower value
# Method in brief: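 material = primary HUVEC, no more than 12 passages | input = 1250 cells per well | controls = vehicle and MePR control wells | measured by = CTG luminescence | times = 72 h compound incubation | format = collagen-coated 384-well format | read-out = % viability vs DMSO wells | doses = single 10 µM dose, 0.1% DMSO, from 5x medium stock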
# [5] = H69AR cell proliferation blockers – human, duplicate replicates, primary screen (AID 580;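 active = viability at or under a set limit in both replicates, limit being median viability minus 3 SD, cut at about 48% in these data, passing the limit was not always enough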;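 note: 100% = mean luminescence of untreated wells and 0% = no signal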); details: H69AR lung tumor cells viability, ATP luminescence, 72 h; at 10 µM; stronger effect = lower value
# [6] = MRP1 drug-resistance reversers in H69AR cells – cell-based, doxorubicin co-treatment, pilot screen (AID 601); details: CellTiter-Glo, 72 h, at 10 µM; for differential viability (reversal): stronger effect = higher value
# [7] = yeast transport mutant growth inhibition pilot in 384-well plates, post-Golgi transport modulator project (AID 636; in the data active = inhibition above about 31%); details: absorbance 615 nm, about 18 h, stronger effect = higher value
# [8] = growth suppression of yeast trafficking mutant, preliminary HTS, modulators of trafficking downstream of Golgi apparatus project, 1536-format plate, OD 615 nm (AID 637; in the data active = inhibition above about 30%); details: yeast transport mutant growth, absorbance 615 nm, 18 h; stronger effect = higher value
# [9] = H69AR cells + 2 uM doxorubicin, measured here: viability with 2 uM doxorubicin, stronger effect = lower value
# [10] = H69AR cells, compound alone cytotoxicity
Compound,viability [1] [%],Her2 level [2],viability [3],viability [4],viability [5],differential viability (reversal) ([6]; H69AR cells + 2 uM doxorubicin),"viability [6, 9] [%]","viability [6, 10] [%]",inhibition [7],inhibition [8]
O=C(CS(=O)(=O)Cc1ccccc1)N1CCc2ccccc2C1,94.5,94.5% (inactive),94.5% (inactive),86.4% (inactive),101% (inactive),11.5% (inactive),89.4,101,-5.6% (inactive),-1.61% (inactive)
CCCCCC1CC(CC(=O)O)C(=O)O1 (stereo not given),100,96% (inactive),100% (inactive),82.5% (inactive),104% (inactive),7.44% (inactive),96.2,104,-4.87% (inactive),7.67% (inactive)
COc1ccc(C2CC(C(F)(F)F)n3ncc(C(=O)NCc4cccnc4)c3N2)cc1OC (stereo not given),86.5,93% (inactive),86.5% (inactive),94.2% (inactive),91.1% (inactive),11.6% (inactive),79.5,91.1,-4.47% (inactive),2.33% (inactive)
CC(C(=O)OCn1nnc2ccccc2c1=O)N1C(=O)c2ccccc2C1=O (stereo not given),110,100% (inactive),110% (inactive),93.9% (inactive),86.6% (inactive),-21% (inactive),108,86.6,-1.45% (inactive),30.2% (active)
COc1ccc(C)cc1S(=O)(=O)N1CCN(Cc2ccccc2)CC1,98,94.5% (inactive),98% (inactive),96.1% (inactive),91.2% (inactive),-1.38% (inactive),92.6,91.2,-2.24% (inactive),1.13% (inactive)
COc1ccc(C(CNC(=O)c2ccc(OCC3CCCO3)cc2)N2CCOCC2)cc1 (stereo not given),90,93.5% (inactive),90% (inactive),82.9% (inactive),105% (inactive),13.8% (inactive),90.7,105,-1.33% (inactive),-2.42% (inactive)
Cc1nnc(SCC(=O)Nc2cc(C(F)(F)F)ccc2N2CCOCC2)o1,93,99% (inactive),93% (inactive),93.8% (inactive),86.8% (inactive),-2.25% (inactive),89,86.8,-0.13% (inactive),-1.83% (inactive)
Cc1nn(C)c(C)c1CN(C)C(=O)c1cc2nc(-c3ccco3)cc(C(F)(F)F)n2n1,77,94.5% (inactive),77% (inactive),109% (inactive),86.6% (inactive),0.655% (inactive),85.9,86.6,1.67% (inactive),-9.33% (inactive)
CC(=O)N1CCN=C1SCc1ccc(Br)cc1,93,97.5% (inactive),93% (inactive),71.9% (inactive),87% (inactive),3.28% (inactive),83.7,87,-1.03% (inactive),9% (inactive)
Cn1c(C(=O)N2CCCC(C(=O)NCCCc3ccccc3)C2)cc2sccc21 (stereo not given),98,83.5% (inactive),98% (inactive),80.9% (inactive),82.3% (inactive),-16.3% (inactive),98.7,82.3,-1.28% (inactive),-1.17% (inactive)
Cc1nc(NCc2ccco2)c2oc3ccccc3c2n1,114,87% (inactive),114% (inactive),100% (inactive),80.6% (inactive),-1.13% (inactive),81.8,80.6,-6.4% (inactive),4.44% (inactive)
COc1ccc(CNc2nc(NCc3ccc(OC)cc3)n(S(C)(=O)=O)n2)cc1,104,114% (inactive),104% (inactive),92.6% (inactive),110% (inactive),8.61% (inactive),101,110,0% (inactive),0.82% (inactive)
COc1ccc(-n2c(SCc3ccc(C#N)cc3)nnc2-c2ccccn2)cc1,82.5,91.5% (inactive),82.5% (inactive),120% (inactive),96.3% (inactive),11.2% (inactive),85,96.3,-7.16% (inactive),-5.56% (inactive)
COc1ccc(S(=O)(=O)C(C#N)c2nc3ccccc3nc2N2CCCC(C)C2)cc1 (stereo not given),112,102% (inactive),112% (inactive),51.2% (inactive),75.5% (inactive),-10.6% (inactive),86,75.5,-2.21% (inactive),6.67% (inactive)
CCC1(CC)NC(=O)NC1=O,110,90% (inactive),110% (inactive),85% (inactive),105% (inactive),14.9% (inactive),90.1,105,-4.74% (inactive),3.11% (inactive)
COc1ccc(NC(=O)CS(=O)CC(=O)Nc2cc(Cl)ccc2OC)cc1 (stereo not given),91.5,106% (inactive),91.5% (inactive),80.8% (inactive),90.9% (inactive),-1.21% (inactive),92.1,90.9,-4.36% (inactive),-3.67% (inactive)
CCOC(=O)Cc1nnc2c(Nc3ccc(C)cc3)nc3nonc3n12,97,76% (inactive),97% (inactive),74.9% (inactive),94% (inactive),-1.2% (inactive),95.2,94,-4% (inactive),7.7% (inactive)
CCOC(=O)c1sc(NC(=O)C2CC=CCC2C(=O)O)nc1C (stereo not given),105,92.5% (inactive),105% (inactive),100% (inactive),98.1% (inactive),1.07% (inactive),97.1,98.1,-1.04% (inactive),-1.64% (inactive)
CCOC(=O)C1CCN(C(=O)C2CCN(S(=O)(=O)c3cc(Cl)ccc3Cl)CC2)CC1,92,91% (inactive),92% (inactive),115% (inactive),89.4% (inactive),20.7% (inactive),68.7,89.4,-5.07% (inactive),0.48% (inactive)
O=C(c1ccco1)N1CCN(c2ccc(Cl)cc2)CC1,86,116% (inactive),86% (inactive),95.6% (inactive),99.8% (inactive),19.1% (inactive),80.8,99.8,-0.93% (inactive),-5.4% (inactive)
O=C(c1cccc2ccccc12)N1CCC(N2CCN(c3ccccc3)CC2)CC1,84,90.5% (inactive),84% (inactive),81.7% (inactive),88% (inactive),-4% (inactive),92,88,-1.97% (inactive),-4.43% (inactive)
COc1cc(S(=O)(=O)N2CCC(N3CCCCC3)CC2)ccc1-n1cnnn1,92.5,108% (inactive),92.5% (inactive),98.3% (inactive),98% (inactive),8.69% (inactive),89.3,98,-3.78% (inactive),-6.35% (inactive)
Cc1nc2c3cnn(-c4ccccc4)c3ncn2n1,104,86% (inactive),104% (inactive),79.6% (inactive),96.7% (inactive),14.2% (inactive),82.5,96.7,-3.87% (inactive),1.64% (inactive)
O=C(NCc1ccco1)C1(S(=O)(=O)c2ccc(Cl)cc2)CC1,94,86% (inactive),94% (inactive),103% (inactive),71.2% (inactive),-21.5% (inactive),92.8,71.2,-0.65% (inactive),24.1% (inactive)
CCN(CC)c1ccc(NC(=O)CN2CCN(CC(=O)Nc3ccccc3F)CC2)cc1,81.5,93.5% (inactive),81.5% (inactive),80.2% (inactive),99.6% (inactive),11% (inactive),88.6,99.6,-3.95% (inactive),-1.33% (inactive)
O=C(O)c1ccc2c(c1)N(Cc1ccccc1F)C(=O)c1ccccc1S2=O (stereo not given),96,83.5% (inactive),96% (inactive),92.8% (inactive),103% (inactive),5.27% (inactive),97.8,103,-3.73% (inactive),4.43% (inactive)
CCC(Sc1nc(-c2ccccc2)c(C#N)c(=O)[nH]1)C(=O)Nc1cc(C)on1 (stereo not given),90.5,111% (inactive),90.5% (inactive),83% (inactive),101% (inactive),0.62% (inactive),101,101,-1.54% (inactive),-8.67% (inactive)
CCCCNc1cc(C)oc(=O)c1C(C)=O,94.5,107% (inactive),94.5% (inactive),105% (inactive),97.9% (inactive),7% (inactive),90.9,97.9,-4.86% (inactive),3.28% (inactive)
Cc1sc2ncnc(OCC(=O)N3CCN(S(=O)(=O)c4ccccc4)CC3)c2c1C,69.5,84.5% (inactive),69.5% (inactive),100% (inactive),92.7% (inactive),12% (inactive),80.7,92.7,-1.32% (inactive),0.95% (inactive)
